# Sampled rows, rich in hits. Any-hit rate of the full collection: about 1.6%.
# PPC-1+TRAIL kill: PPC-1 cancer cell killing with TRAIL present | AID 1443 | 220,000 compounds, 0.41% hits | PPC-1 cells + TRAIL, ATPLite viability luminescence | cell killing (% activity), % at 4 µM or 5 µM;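 active = cell killing above 50% in the first pass at 4 µM, then a duplicate retest at 5 µM averaging 50% or more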;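 note: plate controls were cells with TRAIL plus DMSO for no effect and medium-only wells lacking cells for full effect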
# FLuc inhib CS: counter-screen for luciferase assay inhibitors: firefly luciferase inhibition; P08659; ATPLite firefly luciferase biochemical luminescence, 10 min; inhibition, % at 10 µM; 200,000 compounds, 1.5% hits; AID 1006;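 active = inhibition above about 50% when tested at 10 µM, limit read from the data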
# Target sequence (P08659 whole entry, looked up): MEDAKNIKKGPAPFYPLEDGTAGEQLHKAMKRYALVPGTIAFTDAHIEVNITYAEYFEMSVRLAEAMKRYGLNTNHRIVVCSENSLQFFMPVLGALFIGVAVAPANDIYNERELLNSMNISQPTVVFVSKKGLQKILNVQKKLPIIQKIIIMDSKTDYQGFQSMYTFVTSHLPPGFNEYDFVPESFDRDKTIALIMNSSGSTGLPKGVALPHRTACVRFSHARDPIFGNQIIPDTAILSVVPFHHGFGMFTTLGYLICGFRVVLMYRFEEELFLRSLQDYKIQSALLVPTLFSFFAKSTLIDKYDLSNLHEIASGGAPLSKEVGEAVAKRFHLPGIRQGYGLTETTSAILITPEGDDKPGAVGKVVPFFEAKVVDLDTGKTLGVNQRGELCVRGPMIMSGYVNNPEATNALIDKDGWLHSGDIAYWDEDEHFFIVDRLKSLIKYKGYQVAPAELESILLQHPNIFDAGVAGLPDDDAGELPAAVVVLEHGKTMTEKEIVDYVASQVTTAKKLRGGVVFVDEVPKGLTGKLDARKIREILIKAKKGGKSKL
# Platelet DG rel: platelet dense granule release activity. inhibition, %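 (compounds screened at 7.5 µM in platelet-rich plasma)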. AID 1663. 300,000 compounds, 0.22% hits. human platelet-rich plasma, SFLLRN dense granule ATP release, luminescence;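 active = mean replicate score, as percent of positive control, at or above 50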
# C8 TRAIL sens: caspase-8 TRAIL sensitization; 360,000 compounds, 1% hits; inhibition (viability loss, TRAIL sensitization), % at 10 µM; NB7+C8 cells + TRAIL, ATPlite viability luminescence; AID 624354;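 active = compounds causing at least 50% loss of cell viability in the single-dose screen, relative to plate controls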
# FLuc act counter: affects firefly luciferase, flagging false hits in luciferase stimulation screens | 200,000 tested, under 10 active | ATPlite luciferase biochemical, luminescence, 10 min; 0 = ATP-free wells, 1 = DMSO control | activation factor at 10 µM | P08659;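 active = luciferase activation factor, scaled between plate controls, of at least 2 with compound at 10 µM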
#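 Material: luciferase plus luciferin reagent, cell-free. Medium: PBS buffer for ATP. Also added: ATP substrate, dispensed from a 10.24 µM working solution in PBS. Doses: test compounds dosed from 2 mM stocks in 100% DMSO. Incubation: 10 min post-reagent at room temperature. Technique: light output (luminescence). Read-out basis: luminescence gain marking luciferase activators.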
# PPC-1 tox: PPC-1 cell cytotoxicity. shares compounds with PPC-1+TRAIL kill. PPC-1 viability, ATPlite luminescence, overnight. cytotoxicity, % at 5 µM. 1,200 compounds, 50% hits. AID 1447;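 active = reconfirmed compounds whose average cytotoxicity reaches 50% or more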;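 note: 0% = DMSO-treated cells and 100% = wells holding medium but no cells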
# Numbers without * were called inactive; x = no result given.
SMILES,PPC-1+TRAIL kill,FLuc inhib CS,Platelet DG rel,C8 TRAIL sens,FLuc act counter,PPC-1 tox
O=C(N/N=C/c1cccnc1)c1[nH]ncc1Br,6,26,16,10,0.7,x
Cc1csc(N(C)C(=O)CSc2nnc(COc3ccccc3C)o2)n1,-21,-2,23,20,1,-15
COC(=O)C[C@@H]1C=C[C@H](NC(=O)Nc2ccc(OC)cc2)[C@@H](CO)O1,x,x,x,-9,x,x
Cc1ccc(C(=O)CSc2ncnc3ccccc23)o1,2,27,6,4,0.7,x
CN1CCN(c2ccc(NC(=O)Cc3ccccc3)cc2)CC1,11,6,-6,11,0.9,x
COc1ccccc1OCC(=O)NNC(=O)C1CCN(c2ncnc3sc(C)c(C)c23)CC1,x,x,x,2,x,x
CC1(C)CC(N2CCC(=O)N(C3CC(C)(C)NC(C)(C)C3)C2)CC(C)(C)N1,10,-4,5,0,1,x
COc1cc(-c2cc(NC=O)c3ncc(-c4ccc(C(C)=O)cc4)n3c2)ccc1O,x,x,x,9,x,x
CCCCC[C@@H](C)N1C[C@@H](COCc2ccccc2)Oc2cc(N3CC[C@H](N(C)C)C3)ccc2S1(=O)=O,x,x,x,35,x,x
Cc1cn2nc(N)c3ccccc3c2n1,18,0,x,17,1,x
Cc1ccc(NC(=O)C2(C)CCN2C(=O)Cc2ccc(C(C)C)cc2)cc1 (stereo not drawn),x,x,x,8,x,x
Clc1ccc(CSc2nc3ccncc3[nH]2)cc1,94*,97*,17,92*,0,93*
CCOC(=O)[C@]12CCC=C1N(Cc1ccco1)C(=O)[C@H](CC(=O)NCC1CCCCC1)C2,x,x,x,10,x,x
CCN(CC)S(=O)(=O)c1ccc(C(=O)NNC2=NS(=O)(=O)c3ccccc32)cc1,x,x,15,5,x,x
CCCn1nnnc1NCc1ccccc1OCc1cccs1,6,-6,7,-5,1.1,13
O=C(Cc1cccs1)NCc1ccco1,1,-5,0,-5,1.1,-5
COc1ccc(/C=N/Nc2nc3ccccc3s2)cc1O,40,83*,54*,44,0.2,40
O=C(Nc1ccc(F)cc1)C(c1cc2ccccc2o1)N1CCN(c2ccncc2)CC1 (stereo not drawn),x,x,x,-2,x,x
O=NN(Cc1cccnc1)C(=O)NC1CCCCC1,x,x,x,6,x,x
c1c2c(cc3sc(N4CCOCC4)nc13)OCCO2,63*,84*,57*,78*,0.2,60*
Cc1ccc2nc(-c3cccc(N)c3)oc2c1,76*,93*,23,74*,0.1,75*
Cc1cc(=O)n2nc(N3CCCC(C(=O)Nc4cccc(C)c4C)C3)sc2n1 (stereo not drawn),x,x,x,2,x,x
O=C(c1cccc(C(=O)N(c2ccccn2)C2CCCCC2)c1)N(c1ccccn1)C1CCCCC1,16,1,-7,4,1,x
Cc1nc2cc(NC(=O)N3c4ccccc4CC3C)ccc2n1C (stereo not drawn),68*,86*,x,65*,0.1,63*
COc1ccc(C(O)c2nc(-c3ccc(OC)c(OC)c3)cs2)cc1 (stereo not drawn),x,x,x,-4,x,x
SMILES,PPC-1+TRAIL kill,FLuc inhib CS,Platelet DG rel,C8 TRAIL sens,FLuc act counter,PPC-1 tox
CC(C)C[C@H]1CN([C@@H](Cc2ccccc2)CN2CCC[C@@H]2CN2C(=O)C(=O)NC[C@@H]2Cc2ccccc2)C(=O)C(=O)N1CC1CCCCC1,x,x,x,8,x,x
O=C(CN1C(=O)c2ccccc2S1(=O)=O)c1ccc2c(c1)OCCO2,84*,x,-4,85*,x,82*
Oc1ccc(/C=C/c2ccc3ccccc3n2)cc1,56*,86*,90*,72*,0.1,56*
CN(C)c1ncnc2c1ncn2C1OC(CO)C(O)C1O (stereo not drawn),44,-3,-1,69*,1,44
Cc1c(Cl)ccc2c(C(=O)O)cc(-c3ccccc3)nc12,16,x,-21,35,x,23
O=C(CN1C(=O)c2ccccc2S1(=O)=O)c1ccc2c(c1)OCCCO2,86*,x,-2,91*,x,86*
COC(=O)c1cc(NC(=O)c2cc3ccccc3o2)cc(C(=O)OC)c1,x,x,12,4,x,x
CCCCCN1C=CC(=C2C(=O)c3ccccc3C2=O)C=C1,94*,97*,42,96*,0,94*
COc1ccc(OC)c(N=Cc2c(O)c3ccccc3oc2=O)c1,x,x,0,-15,x,x
Cc1ccc(C(=O)Nc2cnc3ccccc3c2)cc1,70*,89*,x,78*,0.1,67*

# Screening data from PubChem.
